Screens (PubChem)
TMEM16A inh – inhibitors of mouse TMEM16A calcium-activated chloride channel; normalized B-score (activity score, 25-100; higher = stronger inhibition) at 10 µM; AID 588511; 1.2% of 310,000 active; HEK293 TMEM16A/YFP iodide influx fluorescence, ionomycin;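 active = ratio plate-corrected score three or more library SD toward inhibition, starting fluorescence score within five deviations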;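 also: score derived from kinetic fluorescence span divided by baseline fluorescence per well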
CHOP inh – CHOP inhibition in unfolded protein response. 3.8% of 220,000 active. CHO-K1 CHOP-promoter luciferase, tunicamycin-induced, 15-18 h. inhibition, % at 10 µM. AID 2732;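 active = compounds that reduced the stress-induced luciferase reporter signal by more than about 70% of percent inhibition, limit read from the data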;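 also: 0% = tunicamycin plus vehicle and 100% = wells without tunicamycin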
UPR CHOP act – apoptotic UPR (CHOP) activation. CHO-CHOP luciferase reporter, luminescence; percent of tunicamycin response over DMSO baseline. 0.34% of 330,000 active. AID 449763. activation, % at 10 µM;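 active = at 10 µM dose, activation of 40% or more, normalized to positive control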;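 also: 100% = tunicamycin at 10 µg/mL and 0% = DMSO alone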
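System: CHO-CHOP luciferase reporter cell line | Buffer or medium: F12 medium containing 10% fetal bovine serum | Doses: One dose, 10 µM in 0.5% DMSO | Times: 6 h compound exposure at 37 °C after overnight seeding | Signal: Luciferase luminescence | Read-out: % activation vs tunicamycin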
Hep lipid drop – modulators of hepatic lipid droplet formation; AML12 mouse hepatocytes, oleate lipid droplets, BODIPY imaging; 0.4% of 240,000 active; AID 1656; inhibition, % at 6.5 µM;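 active = lipid droplet intensity inhibited by at least 50%, with more than 500 cells counted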
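material = mouse AML12 hepatocyte cell line, fixed after treatment | also added = 100 µM oleic acid challenge | doses = compound at 6.5 µM only | schedule = overnight exposure | technique = Image-based BODIPY and DAPI two-channel analysis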
XBP1 UPR activ – adaptive UPR (XBP1) activation; CHO-XBP1 luciferase reporter, IRE1-XBP1 UPR activation, luminescence; percent of tunicamycin response, DMSO as zero; activation, % at 20 µM; 0.33% of 330,000 active;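 active = versus positive control, 20 µM dose yields 30% or more activation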;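 also: 100% = tunicamycin at 10 µg/mL and 0% = DMSO only wells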
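Assay system: CHO-XBP1 luciferase reporter cells; Schedule: 6 h treatment, 37 °C; Detection: glow luminescence from Steady-Glo reagent; Benchmarks: high control tunicamycin 10 µg/mL final, low control DMSO vehicle only.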
TMEM16A act – mouse TMEM16A channel activation, primary screen | Q8BHY3 | HEK293 TMEM16A/YFP-H148Q/I152L, iodide quench fluorescence; hits give low values | B-score at 10 µM | 0.3% of 340,000 active;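 active = fluorescence-ratio B-score plate-corrected deviation score at least 3 library SD below zero, with starting fluorescence score within 5 deviations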;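 also: channel opened by trigger with iodide after compound preincubation; score built on the fluorescence ratio of max minus min over baseline; more negative score means more quench and so TMEM16A activation or potentiation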
Numbers without * were called inactive; i = inactive; . = no result shown. Compounds with a hit are over-represented: about 4.2% of the library has one in this group of screens.

SMILES	TMEM16A inh	CHOP inh	UPR CHOP act	Hep lipid drop	XBP1 UPR activ	TMEM16A act
Cc1cc(C)c(C(=O)CSc2nnc(-c3ccccc3Br)o2)cc1C	.	2.7	.	-18.9	.	-5.05*
O=[N+]([O-])c1c(Nc2cccc(O)c2)cc(Cl)c2nonc12	25*	.	-11.8	1.2	-12.6	-10.7*
O=C(Nc1cc(C(F)(F)F)ccc1N1CCOCC1)c1n[nH]c(=O)c2ccccc12	i	78.3*	1.6	.	4.3	i
COC(=O)C(C(=O)OC)C(C)C(C(=O)OC)C(=O)OC	i	4.0	-3.1	3.6	-0.8	-17.8*
Cc1ccc(-c2ccccc2[C@@H]2C[C@H]3CN(C)C(=O)[C@]34CCCN24)o1	i	14.3	0.0	-29.9	-2.4	i
O=C1/C(=N\S(=O)(=O)c2cccs2)C([n+]2ccc(CCCc3ccccc3)cc2)=C([O-])c2ccccc21	i	95.0*	16.5	-16.6	-8.2	i
N#Cc1ccc(Oc2c(Cl)cncc2Cl)cc1	i	.	0.8	-18.7	-2.1	i
CCOC(=O)c1c(NC(=O)C2c3ccccc3Oc3ccccc32)sc(C(C)=O)c1C	i	70.8*	9.6	.	-2.5	i
Cc1ccc(NCc2nnc(SCC(=O)N3CCCc4ccccc43)o2)c(C)c1	i	74.7*	-0.7	.	2.4	i
CCN(CC)c1ccc(C=Nc2ccc(OC)c(S(=O)(=O)N3CCOCC3)c2)c(O)c1	.	.	1.2	.	0.0	i
Cn1nc(C(F)(F)F)c(-c2ccc(Br)cc2)c1NC(=O)Nc1ccc(F)cc1F	i	76.8*	1.2	13.3	-2.6	i
COc1cc2nc(N3CCN(C(=O)OCc4ccccc4)C(C(=O)NC(C)(C)C)C3)nc(N)c2cc1OC (centres undefined)	.	10.3	.	.	.	.
O=c1n(Cc2ccccc2F)c2ccccc2n1Cc1ccccc1F	i	73.8*	0.4	-17.0	-0.5	i
CC(=O)c1ccc(OCc2cc(C(=O)N3CCC(Oc4ccccc4C)CC3)no2)cc1	100*	.	4.2	17.1	-3.5	i
Oc1ccccc1Nc1nc(NCc2ccco2)c2ccccc2n1	i	18.1	0.9	0.3	11.3	i
O=C(NCc1ccco1)c1cccs1	i	76.3*	-0.7	.	-3.6	.
CC1=C(c2ccccc2)[N+](=O)C2(CCCC2)N1[O-]	i	-15.8	2.2	.	-3.4	i
N#Cc1ncc(-c2ccc3c(c2)OCCOCCOCCOCCOCCO3)nc1C#N	i	105.5*	-3.9	-13.5	-3.3	i
S=c1[nH]nc(-c2cccc(Cl)c2)n1CCN1CCCCC1	i	8.9	1.3	8.1	-1.6	i
CC(C)(C)SCCNS(=O)(=O)c1ccc(F)cc1	i	61.2	-1.6	.	-2.1	i
Clc1ccc(-c2cc3ccccc3[nH]2)cc1	i	94.8*	2.3	.	3.3	i
CC(=O)c1c(OC(=O)c2ccccc2)c2ccccc2n1C	i	70.5*	0.1	.	5.3	i
Cc1ccc2cc(C)c(N3CCN(c4ccccn4)CC3)nc2c1	i	73.8*	1.3	5.1	2.0	i
O=C1c2ccccc2C(=O)N1SC1CCCCC1	i	71.6*	-4.8	.	-6.8	i
O=C(NC(=S)Nc1ccc(Br)cn1)c1cncc(Br)c1	i	80.6*	2.3	.	6.8	i
SMILES	TMEM16A inh	CHOP inh	UPR CHOP act	Hep lipid drop	XBP1 UPR activ	TMEM16A act
Cc1cc(Cl)ccc1NC(=O)COC(=O)c1c(C)noc1C	.	.	0.2	.	-3.2	i
COc1cc(-c2nc(-c3ccccc3)c(-c3ccc(F)cc3)[nH]2)cc2c1OCO2	i	70.3*	0.6	-12.5	-0.1	i
COc1ccc(NC(=O)NCc2cccnc2)cc1	i	.	1.2	16.1	-4.0	i
O=C(CCNC(=O)c1ccccc1Cl)NCC1COc2ccccc2O1 (centres undefined)	.	.	-0.5	.	0.3	i
O=C(N=C1SC2CS(=O)(=O)CC2N1CCc1ccc(F)cc1)C1CCCCC1 (centres undefined)	i	.	-2.9	-5.8	1.9	i
COc1ccc(OC)c(NC(=O)c2cc(-c3ccc(C)cc3O)n[nH]2)c1	i	87.4*	1.6	1.6	4.2	i
CCc1ccc(/C=C/C(=O)c2cc(Br)ccc(=O)c2O)cc1	i	62.6	8.5	0.8	8.8	i
CCOC(=O)c1c(S(=O)(=O)NCc2cccs2)c(C)n(C)c1C	i	.	0.1	-10.1	0.1	i
CCOC(=O)C(CC)Sc1nnc2n1C(C)(C)Cc1ccccc1-2 (centres undefined)	i	-2.9	11.6	.	2.0	i
COc1ccc(-c2cc(C(=O)Nc3cccc(O)c3)no2)cc1	i	.	-3.8	12.1	-12.6	i
O=C(O)COc1ccc(/C=C/c2nc(-c3ccccc3O)n[nH]2)cc1	i	.	-0.9	-6.9	-2.2	i
CSc1ncccc1C(=O)Nc1nc2c(C)cccc2s1	i	86.2*	3.1	-0.9	1.1	i
COc1ccc2[nH]c(=O)c(CNc3cccc(C)c3)cc2c1	i	72.9*	5.4	.	-0.1	i
COc1ccc(CC(=O)N[C@@H](CCSC)C(=O)N2CCC3(CC2)NCCc2[nH]cnc23)cc1	i	.	1.4	-26.8	1.5	i
CC1CCN(S(=O)(=O)c2ccc(NC(=O)Cc3ccccc3)cc2)CC1	i	85.2*	-1.2	8.7	-0.3	i
CC(C)OC(=O)c1ccc(Cn2nnc3ccccc3c2=O)cc1	100*	19.4	-0.6	-3.3	-1.4	i
O=S(=O)(Nc1ccc(F)cc1)N1CCCCCC1	i	34.3	1.0	-6.7	0.6	i
CCCN(CC1CC1)C(=O)CSc1ncnc2sc(C)c(C)c12	i	62.0	-1.9	8.7	1.4	i
CCC(=O)NC1=C(Cl)C(=O)C(NC(=O)CC)=C(Cl)C1=O	.	86.7*	8.4	-2.1	-12.9	i
O=C(N/N=C/c1cccc(Cl)c1Cl)Nc1ccccc1	i	71.4*	3.2	-5.5	3.5	i
COc1cc(NC(=O)CSc2nnc3n2C(C)(C)Cc2ccccc2-3)cc(OC)c1	i	15.4	1.7	.	1.5	i
Nc1ccccc1-c1n[nH]c(=S)s1	.	-11.3	.	11.0	.	i
CCOC(=O)Nc1ccc(OC(=O)Oc2ccc(NC(=O)OCC)cc2)cc1	.	.	.	.	.	i
COC(=O)c1sccc1NC(=O)c1ccc(Br)o1	i	87.7*	-4.7	.	-1.8	i
